In brackets after ≈: the same amount, converted by molar mass.
Columns and labels:
Mus musculus [1] = assay: Maximum tolerated dose (MTD) in mice bearing s.c. B-16 Melanomas; format: functional
Mus musculus [2] = assay: Effect on in Vivo Growth of s.c. B-16 Melanomas in mice measured ad difference of average times for tumors to reach a volume of 500 mm**3 between treatment and control groups at dose of 35 mg/kg; format: functional
Mus musculus [3] = assay: Effect on in Vivo Growth of s.c. B-16 Melanomas in mice measured ad difference of average times for tumors to reach a volume of 500 mm**3 between treatment and control groups at dose of 48 mg/kg; format: functional
Mus musculus [4] = assay: Effect on in Vivo Growth of s.c. B-16 Melanomas in mice measured ad difference of average times for tumors to reach a volume of 500 mm**3 between treatment and control groups at dose of 60 mg/kg; format: functional
Mus musculus [5] = assay: Effect on in Vivo Growth of s.c. B-16 Melanomas in mice measured ad difference of average times for tumors to reach a volume of 500 mm**3 between treatment and control groups at dose of 75 mg/kg; format: functional
Mus musculus [6] = assay: Effect on in Vivo Growth of s.c. B-16 Melanomas in mice measured ad difference of average times for tumors to reach a volume of 500 mm**3 between treatment and control groups at dose of 41 mg/kg; format: functional
Mus musculus [7] = species on record: Mus musculus; assay: Maximum tolerated dose (MTD) in mice; format: functional
Mus musculus [8] = assay: Effect on in Vivo Growth of s.c. HT-29 […] in mice measured ad difference of average times for tumors to reach a volume of 500 mm**3 between treatment and control groups at dose of 24 mg/kg; format: functional
Method in brief: (§1)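 Athymic nude mice bearing human HT-29 colon or NCI-H460 lung carcinoma cells were given a single bolus ip injection, dosed as mg CPT equivalent/kg. Endpoint was TGD in days, the difference in mean time to reach 500 mm³ tumor volume between treated and control groups. Student's t-test vs vehicle.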

[9] = Aqueous solubility was measured; format: physicochemical
Method in brief: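 Conjugate dissolved in aqueous Na₂HPO₄ (0.1 M, pH 7.4) at 37 °C; solubility expressed as mg of conjugate per mL.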

Mus musculus [10] = assay: Effect on in Vivo Growth of s.c. HT-29 […] in mice measured ad difference of average times for tumors to reach a volume of 500 mm**3 between treatment and control groups at dose of 28 mg/kg; format: functional; method in brief: as §1
Mus musculus [11] = assay: Effect on in Vivo Growth of s.c. HT-29 […] in mice measured ad difference of average times for tumors to reach a volume of 500 mm**3 between treatment and control groups at dose of 20 mg/kg; format: functional
Method in brief: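 Athymic nude mice bearing human HT-29 colon carcinoma cells got a single bolus ip injection of conjugate, dosed in mg CPT equivalent/kg. Tumor growth delay (days) is the difference in average time for tumors to reach 500 mm³ between treated and control groups. Significance was tested by Student's t-test against vehicle.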

In the case of CC[C@@]1(OC(=O)CCCOC(=O)CC[C@H](N)C(=O)O)C(=O)OCc2c1cc1n(c2=O)Cc2cc3ccccc3nc2-1, the MTD (Mus musculus [1]) is reported as ~35 (mg of CPT) kg-1 and the TGD (Mus musculus [2]) is reported as 3 days.

In the case of CC[C@@]1(OC(=O)CNC(=O)CC[C@H](N)C(=O)O)C(=O)OCc2c1cc1n(c2=O)Cc2cc3ccccc3nc2-1, the MTD (Mus musculus [1]) is reported as ~40 (mg of CPT) kg-1 and the TGD (Mus musculus [2]) is reported as 2 days.

For CC[C@@]1(OC(=O)CC[C@H](N)C(=O)O)C(=O)OCc2c1cc1n(c2=O)Cc2cc3ccccc3nc2-1, the TGD (Mus musculus [3]) was 4 days and the MTD (Mus musculus [1]) was “>=48 (mg of CPT) kg-1”.

For CC[C@@]1(OC(=O)CCCNC(=O)CC[C@H](N)C(=O)O)C(=O)OCc2c1cc1n(c2=O)Cc2cc3ccccc3nc2-1, the MTD (Mus musculus [1]) was “>=60 (mg of CPT) kg-1” and the TGD (Mus musculus [4]) was 1 days.

With CC[C@@]1(OC(=O)COC(=O)CC[C@H](N)C(=O)O)C(=O)OCc2c1cc1n(c2=O)Cc2cc3ccccc3nc2-1 the MTD (Mus musculus [1]) was “>=75 (mg of CPT) kg-1” and the TGD (Mus musculus [5]) was 4 days.

With CC[C@@]1(OC(=O)CCC(NC(=O)CC[C@H](N)C(=O)O)C(=O)O)C(=O)OCc2c1cc1n(c2=O)Cc2cc3ccccc3nc2-1 (stereo not given in full) the MTD (Mus musculus [1]) was “>=41 (mg of CPT) kg-1” and the TGD (Mus musculus [6]) was 1 days.

With CC[C@@]1(OC(=O)CNC(=O)CNC(=O)CNC(=O)CC[C@H](N)C(=O)O)C(=O)OCc2c1cc1n(c2=O)Cc2cc3ccccc3nc2-1 the MTD (Mus musculus [7]) was <34 (mg of CPT) kg-1, the TGD (Mus musculus [8]) was 7 days and the solubility [9] was 33 mg/mL (≈ 50.9 mM).

For CC[C@@]1(OC(=O)CNC(=O)CNC(=O)CC[C@H](N)C(=O)O)C(=O)OCc2c1cc1n(c2=O)Cc2cc3ccccc3nc2-1, the MTD (Mus musculus [7]) was “>=28 (mg of CPT) kg-1”, the TGD (Mus musculus [10]) was 4 days and the solubility [9] was 34 mg/mL (≈ 57.5 mM).

For CC[C@@]1(O)C(=O)OCc2c1cc1n(c2=O)Cc2cc3ccccc3nc2-1 [CAMPTOTHECIN], the MTD (Mus musculus [7]) was ~20 (mg of CPT) kg-1 and the TGD (Mus musculus [11]) was 17 days.

Source: ChEMBL document CHEMBL1145017, “Synthesis and in vivo antitumor activity of poly(l-glutamic acid) conjugates of 20S-camptothecin” (J Med Chem, 2003)
